Data taken from ChEMBL document CHEMBL1157379, “Transcriptional response of Candida parapsilosis following exposure to farnesol” (2007).
Calls of active or inactive are those of the source. The rule behind the calls is not given here.

Key:
Candida parapsilosis [1] = assay: Antifungal activity against Candida parapsilosis CLIB214 assessed as growth inhibition at 50 uM added 4 hrs after […] growth; format: functional, organism-based
Outline: (§1)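 C. parapsilosis CLIB214 grown overnight in YPD at 30°C, diluted to A600 0.2 in fresh YPD, grown 4 h (A600 0.8), then farnesol added at final 10, 20, 50 or 100 μM from a 40 mM methanol stock. Methanol-only controls. Growth followed by A600 or by cell counting with a particle counter.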

Candida parapsilosis [2] = assay: Increase in NIT2 gene expression in Candida parapsilosis CLIB214 at 50 uM after 2 hrs by microarray based transcriptional profiling relative to control; format: functional
Outline: (§2)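 Strain grown overnight in YPD at 30°C, diluted to A600 0.2 in YPD at 30°C; farnesol (40 mM methanol stock) added at 4 h (A600 0.8), final 50 μM; methanol-only control. Cells collected 2 h later for RNA. Labelled cDNA from 25 μg total RNA (Cy3/Cy5-dCTP) hybridized to 68-mer oligo arrays at 42°C ~16 h; six individual comparisons analysed statistically.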

Candida parapsilosis [3] = assay: Decrease in CGD gene ortholog accession number orf19.409 expression in Candida parapsilosis CLIB214 at 50 uM after 2 hrs by microarray based transcriptional profiling relative to control; format: functional
Outline: (§3)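 Cells in YPD at 30°C treated with 50 μM farnesol at 4 h, with a methanol control. RNA harvested 2 h later and kept only if 28S/18S ratio was 1.6–2.2 with no degradation. 25 μg total RNA oligo-dT primed and labeled with Cy3/Cy5-dCTP. Labeled cDNA hybridized about 16 h at 42°C to duplicate-spotted 68-mer oligo arrays. Six individual comparisons analyzed statistically.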

Candida parapsilosis [4] = assay: Decrease in CGD gene ortholog accession number orf19.2308 expression in Candida parapsilosis CLIB214 at 50 uM after 2 hrs by microarray based transcriptional profiling relative to control; format: functional; outline: as §3
Candida parapsilosis [5] = assay: Increase in CGD gene ortholog accession number orf19.1230 expression in Candida parapsilosis CLIB214 at 50 uM after 2 hrs by microarray based transcriptional profiling relative to control; format: functional
Outline: (§4)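 Strain CLIB214 grown overnight in YPD at 30°C, diluted to A600 0.2 in fresh YPD at 30°C. After 4 h (A600 0.8), farnesol (40 mM methanol stock) added to 50 μM final, or an equal methanol volume as control; cells harvested 2 h later. RNA was accepted only with a 28S/18S ratio of 1.6–2.2. Cy3/Cy5-dCTP-labelled cDNA was made from 25 μg total RNA. Hybridisation was to duplicate-spotted 68-mer oligo arrays (3,849 genes) at 42°C for about 16 h. Six individual comparisons.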

Candida parapsilosis [6] = assay: Decrease in CGD gene ortholog accession number orf19.6687 expression in Candida parapsilosis CLIB214 at 50 uM after 2 hrs by microarray based transcriptional profiling relative to control; format: functional; outline: as §4
Candida parapsilosis [7] = assay: Antifungal activity against Candida parapsilosis CLIB214 assessed as growth inhibition at 50 uM after 4 hrs; format: functional; conditions: CLIB214, 4 h; outline: as §1
Candida parapsilosis [8] = assay: Increase in CGD gene ortholog accession number orf19.5847 expression in Candida parapsilosis CLIB214 at 50 uM after 2 hrs by microarray based transcriptional profiling relative to control; format: functional; outline: as §4
Candida parapsilosis [9] = assay: Decrease in CGD gene ortholog accession number orf19.2366 expression in Candida parapsilosis CLIB214 at 50 uM after 2 hrs by microarray based transcriptional profiling relative to control; format: functional; outline: as §3
Candida parapsilosis [10] = assay: Increase in TEF1 gene expression in Candida parapsilosis CLIB214 at 50 uM after 2 hrs by microarray based transcriptional profiling relative to control; format: functional; outline: as §2
Candida parapsilosis [11] = assay: Decrease in CGD gene ortholog accession number orf19.2328 expression in Candida parapsilosis CLIB214 at 50 uM after 2 hrs by microarray based transcriptional profiling relative to control; format: functional; outline: as §3
Candida parapsilosis [12] = assay: Increase in CGD gene ortholog accession number orf19.7270 expression in Candida parapsilosis CLIB214 at 50 uM after 2 hrs by microarray based transcriptional profiling relative to control; format: functional; outline: as §4
Candida parapsilosis [13] = assay: Decrease in CGD gene ortholog accession number orf19.4947 expression in Candida parapsilosis CLIB214 at 50 uM after 2 hrs by microarray based transcriptional profiling relative to control; format: functional; outline: as §3
Candida parapsilosis [14] = assay: Decrease in CGD gene ortholog accession number orf19.7325 expression in Candida parapsilosis CLIB214 at 50 uM after 2 hrs by microarray based transcriptional profiling relative to control; format: functional; outline: as §4
Candida parapsilosis [15] = assay: Decrease in GenBank accession number XP_457879.1 expression in Candida parapsilosis CLIB214 at 50 uM after 2 hrs by microarray based transcriptional profiling relative to control; format: functional; outline: as §4
Candida parapsilosis [16] = assay: Increase in PXP2 gene expression in Candida parapsilosis CLIB214 at 50 uM after 2 hrs by microarray based transcriptional profiling relative to control; format: functional; outline: as §2
Candida parapsilosis [17] = assay: Antifungal activity against Candida parapsilosis CLIB214 assessed as growth inhibition at 50 uM added after 6 hrs of bacterial growth measured after 4 hrs; format: functional; conditions: Lodderomyces parapsilosis
Outline: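 Overnight YPD culture at 30°C diluted to A600 0.2 in YPD. Farnesol added to 50 μM final at 2, 4, 6 or 8 h of growth (A600 about 0.8 at 4 h, 2.3 at 6 h, 6 at 8 h). Growth compared with methanol controls by A600 or cell counts.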

Candida parapsilosis [18] = assay: Decrease in CGD gene ortholog accession number orf19.3434 expression in Candida parapsilosis CLIB214 at 50 uM after 2 hrs by microarray based transcriptional profiling relative to control; format: functional; outline: as §3
Candida parapsilosis [19] = assay: Increase in CGD gene ortholog accession number orf19.854 expression in Candida parapsilosis CLIB214 at 50 uM after 2 hrs by microarray based transcriptional profiling relative to control; format: functional; outline: as §2
Candida parapsilosis [20] = assay: Increase in GAR1 gene expression in Candida parapsilosis CLIB214 at 50 uM after 2 hrs by microarray based transcriptional profiling relative to control; format: functional; outline: as §2
Candida parapsilosis [21] = assay: Increase in POT1 gene expression in Candida parapsilosis CLIB214 at 50 uM after 2 hrs by microarray based transcriptional profiling relative to control; format: functional; outline: as §2
Candida parapsilosis [22] = assay: Decrease in CGD gene ortholog accession number orf19.530 expression in Candida parapsilosis CLIB214 at 50 uM after 2 hrs by microarray based transcriptional profiling relative to control; format: functional; outline: as §3
Candida parapsilosis [23] = assay: Decrease in CTN1 gene expression in Candida parapsilosis CLIB214 at 50 uM after 2 hrs by microarray based transcriptional profiling relative to control; format: functional; outline: as §4
Candida parapsilosis [24] = assay: Increase in GenBank accession number NP_943645.1 expression in Candida parapsilosis CLIB214 at 50 uM after 2 hrs by microarray based transcriptional profiling relative to control; format: functional; outline: as §2
Candida parapsilosis [25] = assay: Increase in GenBank accession number NP_943633.1 expression in Candida parapsilosis CLIB214 at 50 uM after 2 hrs by microarray based transcriptional profiling relative to control; format: functional; outline: as §2
Candida parapsilosis [26] = assay: Increase in CGD gene ortholog accession number orf19.5963 expression in Candida parapsilosis CLIB214 at 50 uM after 2 hrs by microarray based transcriptional profiling relative to control; format: functional; outline: as §4

What does the source list for `CC(C)=CCC/C(C)=C/CC/C(C)=C/CO` [FARNESOL]?
Activity (Candida parapsilosis [1]): Active; fold change (FC) (Candida parapsilosis [2]): 1.86; fold change (FC) (Candida parapsilosis [3]): 2.21; fold change (FC) (Candida parapsilosis [4]): 1.7; fold change (FC) (Candida parapsilosis [5]): 1.53; fold change (FC) (Candida parapsilosis [6]): 2.26; inhibition at 50 µM (Candida parapsilosis [7]): 25.5%; fold change (FC) (Candida parapsilosis [8]): 1.89; fold change (FC) (Candida parapsilosis [9]): 3.21; fold change (FC) (Candida parapsilosis [10]): 1.61; fold change (FC) (Candida parapsilosis [11]): 1.5; fold change (FC) (Candida parapsilosis [12]): 1.67; fold change (FC) (Candida parapsilosis [13]): 1.58; fold change (FC) (Candida parapsilosis [14]): 1.67; fold change (FC) (Candida parapsilosis [15]): 1.71; fold change (FC) (Candida parapsilosis [16]): 2.04; inhibition at 50 µM (Candida parapsilosis [17]): 49%; fold change (FC) (Candida parapsilosis [18]): 1.8; fold change (FC) (Candida parapsilosis [19]): 1.69; fold change (FC) (Candida parapsilosis [20]): 2.89; fold change (FC) (Candida parapsilosis [21]): 1.71; fold change (FC) (Candida parapsilosis [22]): 1.89; fold change (FC) (Candida parapsilosis [23]): 1.92; fold change (FC) (Candida parapsilosis [24]): 2.05; fold change (FC) (Candida parapsilosis [25]): 2.81; fold change (FC) (Candida parapsilosis [26]): 1.68
